Reference: ChEMBL document CHEMBL2385018, “Microwave assisted synthesis, cholinesterase enzymes inhibitory activities and molecular docking studies of new pyridopyrimidine derivatives” (Bioorg Med Chem, 2013)

How the values were obtained:
[1] = Selectivity ratio of IC50 for equine serum BuChE to IC50 for electric eel AChE
[2] = target: Cholinesterase (Equus caballus) (UniProt P81908); experiment: Selectivity ratio of Galanthamine IC50 to compound IC50 for equine BChE
Cholinesterase = Cholinesterase (Equus caballus, UniProt P81908); experiment: Inhibition of equine serum BuChE using S-butyrylthiocholine chloride as substrate incubated for 15 mins prior to substrate addition measured after 30 mins by Ellman's method
Sequence of Cholinesterase (P81908 whole entry): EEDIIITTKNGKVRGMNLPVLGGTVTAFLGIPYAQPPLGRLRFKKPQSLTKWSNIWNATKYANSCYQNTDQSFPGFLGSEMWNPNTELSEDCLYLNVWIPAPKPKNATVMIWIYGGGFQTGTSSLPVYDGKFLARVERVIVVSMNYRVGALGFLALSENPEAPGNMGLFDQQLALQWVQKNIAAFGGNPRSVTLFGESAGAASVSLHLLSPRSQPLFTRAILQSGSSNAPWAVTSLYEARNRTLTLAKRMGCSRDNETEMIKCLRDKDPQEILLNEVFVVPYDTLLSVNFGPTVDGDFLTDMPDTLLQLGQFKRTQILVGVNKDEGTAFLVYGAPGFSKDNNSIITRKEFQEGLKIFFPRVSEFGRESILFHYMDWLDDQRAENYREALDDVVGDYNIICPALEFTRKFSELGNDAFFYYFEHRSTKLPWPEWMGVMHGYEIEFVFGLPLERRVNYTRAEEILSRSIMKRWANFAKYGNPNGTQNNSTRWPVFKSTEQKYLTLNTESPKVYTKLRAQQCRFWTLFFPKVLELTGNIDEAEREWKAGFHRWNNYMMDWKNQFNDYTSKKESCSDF
How it was run: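 Modified Ellman method in 0.1 M sodium phosphate buffer, pH 8. Samples were dissolved in DMSO (1 mg/mL stock; 1% DMSO final). Equine serum BChE was preincubated with sample for 15 min at 25 °C. DTNB (10 mM stock) and S-butyrylthiocholine chloride were then added, and absorbance was read at 412 nm after 30 min. Triplicate, blank-corrected, % inhibition versus control.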

[3] = Selectivity ratio of IC50 for electric eel AChE to IC50 for equine serum BuChE
Acetylcholinesterase = Acetylcholinesterase (Electrophorus electricus, UniProt O42275); experiment: Inhibition of electric eel AChE using […] as substrate incubated for 15 mins prior to substrate addition measured after 30 mins by Ellman's method
Sequence of Acetylcholinesterase (O42275 whole entry): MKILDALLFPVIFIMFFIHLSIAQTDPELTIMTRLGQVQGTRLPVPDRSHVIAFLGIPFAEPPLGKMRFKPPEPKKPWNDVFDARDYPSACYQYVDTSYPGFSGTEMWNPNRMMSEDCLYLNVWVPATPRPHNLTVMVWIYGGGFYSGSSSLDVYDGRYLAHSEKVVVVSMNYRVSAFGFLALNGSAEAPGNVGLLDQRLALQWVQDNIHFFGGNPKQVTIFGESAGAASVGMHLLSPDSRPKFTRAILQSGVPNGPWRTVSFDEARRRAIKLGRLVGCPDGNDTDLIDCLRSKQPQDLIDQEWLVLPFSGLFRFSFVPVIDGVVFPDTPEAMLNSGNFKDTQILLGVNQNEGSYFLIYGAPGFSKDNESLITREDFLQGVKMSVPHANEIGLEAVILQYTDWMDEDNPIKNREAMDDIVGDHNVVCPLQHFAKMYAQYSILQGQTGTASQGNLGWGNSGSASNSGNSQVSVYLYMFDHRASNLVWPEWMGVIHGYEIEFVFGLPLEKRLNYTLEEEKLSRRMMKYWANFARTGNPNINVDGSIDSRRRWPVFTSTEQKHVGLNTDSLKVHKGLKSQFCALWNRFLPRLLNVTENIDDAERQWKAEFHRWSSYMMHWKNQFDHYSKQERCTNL

Sequence of Cholinesterase (Equus caballus) (P81908 whole entry): as the sequence (P81908 whole entry) above

Row | SMILES | Ratio IC50 [1] | Ratio IC50 [2] | IC50 (Cholinesterase) | Ratio IC50 [3] | IC50 (Acetylcholinesterase)
1 | S=C1NC2=C(CNC/C2=C\c2ccc(Cl)cc2Cl)C(c2ccc(Cl)cc2Cl)N1 (stereo not given) | 1.5 | 2 | 49.8 µM | 0.67 | 26.3 µM
2 | O=[N+]([O-])c1cccc(/C=C2\CNCC3=C2NC(=S)NC3c2cccc([N+](=O)[O-])c2)c1 (stereo not given) | 0.24 | 2 | 8.09 µM | 4.25 | 34.3 µM
3 | O=C1NC2=C(CNC/C2=C\c2ccccc2Cl)C(c2ccccc2Cl)N1 (stereo not given) | 0.1 | 2 | 2.51 µM | 9.57 | 24.1 µM
4 | COc1ccccc1/C=C1\CNCC2=C1NC(=O)NC2c1ccccc1OC (stereo not given) | 0.27 | 2 | 10.7 µM | 3.75 | 40.2 µM
5 | S=C1NC2=C(CNC/C2=C\c2ccccc2Cl)C(c2ccccc2Cl)N1 (stereo not given) | 0.09 | 2 | 2.91 µM | 11.1 | 32.4 µM
6 | O=C1NC2=C(CNC/C2=C\c2ccc(Br)cc2)C(c2ccc(Br)cc2)N1 (stereo not given) | 0.39 | 2 | 6.22 µM | 2.54 | 15.9 µM
7 | S=C1NC2=C(CNC/C2=C\c2ccc(Cl)cc2)C(c2ccc(Cl)cc2)N1 (stereo not given) | 2.78 | 2 | 6.26 µM | 0.35 | 2.25 µM
8 | O=C1NC2=C(CNC/C2=C\c2ccc(Cl)cc2Cl)C(c2ccc(Cl)cc2Cl)N1 (stereo not given) | 0.79 | 2 | 23.5 µM | 1.26 | 29.9 µM
9 | S=C1NC2=C(CNC/C2=C\c2ccc(Br)cc2)C(c2ccc(Br)cc2)N1 (stereo not given) | 0.14 | 12 | 1.65 µM | 7.2 | 11.9 µM
10 | O=C1NC2=C(CNC/C2=C\c2cccc([N+](=O)[O-])c2)C(c2cccc([N+](=O)[O-])c2)N1 (stereo not given) | 0.37 | 2 | 10.3 µM | 2.73 | 28.3 µM
11 | COc1ccccc1/C=C1\CNCC2=C1NC(=S)NC2c1ccccc1OC (stereo not given) | 1.47 | 16 | 1.18 µM | 0.67 | 0.8 µM
12 | O=C1NC2=C(CNC/C2=C\c2ccc(F)cc2)C(c2ccc(F)cc2)N1 (stereo not given) | 0.43 | 2 | 18.9 µM | 2.34 | 44.2 µM
13 | S=C1NC2=C(CNC/C2=C\c2ccccc2)C(c2ccccc2)N1 (stereo not given) | 0.2 | 2 | 3.78 µM | 5.09 | 19.3 µM
14 | Cc1ccccc1/C=C1\CNCC2=C1NC(=S)NC2c1ccccc1C (stereo not given) | 0.08 | 2 | 3.07 µM | 12.9 | 39.7 µM
15 | Fc1ccc(/C=C2\CNCC3=C2NC(=S)NC3c2ccc(F)cc2)cc1 (stereo not given) | 0.77 | 2 | 28.8 µM | 1.29 | 37.2 µM
16 | Cc1ccc(/C=C2\CNCC3=C2NC(=O)NC3c2ccc(C)cc2)cc1 (stereo not given) | 0.15 | 2 | 7.09 µM | 6.56 | 46.5 µM
17 | O=C1NC2=C(CNC/C2=C\c2ccccc2F)C(c2ccccc2F)N1 (stereo not given) | 0.18 | 2 | 3.31 µM | 5.61 | 18.6 µM
18 | Cc1ccc(/C=C2\CNCC3=C2NC(=S)NC3c2ccc(C)cc2)cc1 (stereo not given) | 0.17 | 2 | 6.27 µM | 5.95 | 37.5 µM
19 | Cc1ccccc1/C=C1\CNCC2=C1NC(=O)NC2c1ccccc1C (stereo not given) | 0.13 | 2 | 5.22 µM | 7.74 | 40.4 µM
20 | O=C1NC2=C(CNC/C2=C\c2ccc(Cl)cc2)C(c2ccc(Cl)cc2)N1 (stereo not given) | 0.45 | 2 | 16.7 µM | 2.2 | 36.8 µM
21 | O=C1NC2=C(CNC/C2=C\c2ccccc2)C(c2ccccc2)N1 (stereo not given) | 0.04 | 2 | 2.86 µM | 24 | 68.7 µM
22 | Fc1ccccc1/C=C1\CNCC2=C1NC(=S)NC2c1ccccc1F (stereo not given) | 0.16 | 2 | 6.5 µM | 6.21 | 40.4 µM
23 | S=C1NC2=C(CNC/C2=C\c2cccc3ccccc23)C(c2cccc3ccccc23)N1 (stereo not given) | 4.07 | 2 | 5.58 µM | 0.25 | 1.37 µM
24 | O=C1NC2=C(CNC/C2=C\c2cccc3ccccc23)C(c2cccc3ccccc23)N1 (stereo not given) | 0.41 | 2 | 5.39 µM | 2.44 | 13.2 µM
